Hits are enriched below; roughly 1.9% of the tested compounds scored in any of these assays.
Rin1 Abl inh: blocks binding of human Rin1 to Abl; actives 0.4% (n = 360,000); P00519+Q13671; inhibition, % at 7.35 µM; TR-FRET Rin1/Abl binding, biochemical; AID 588664; in the data active means inhibition above about 5%, passing the limit was not always enough
NadD inh: NadD (S. aureus) enzyme inhibition; AID 602399; inhibition, % at 20 µM; purified NadD enzyme, colorimetric absorbance read-out; actives 0.78% (n = 360,000); in the data active means inhibition above about 26%
Rpn11 block: inhibitors of human proteasome Rpn11; inhibition, % at 20 µM; human 26S proteasome, Ub4-pepOG fluorescence polarization; 20S core pre-blocked with epoxomicin; O00487; actives 0.59% (n = 360,000);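 active means inhibition at 20 µM, scaled to each plate's controls, above about 33%, limit read from the data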
ABHD5-PLIN5 inh: blocks binding of human ABHD5 to perilipin-5; Q00G26+Q8WTS1; Split G. princeps luciferase complementation, luminescence, 4 h; inhibition, % at 4 µM; actives 0.78% (n = 360,000); AID 602281;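 active means inhibition above the mean inhibition across every tested compound plus 3 SD, cut at about 22% in these data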
Xi reactivation: reactivates the inactive X chromosome in mouse fibroblasts | actives 0.055% (n = 360,000) | activation, % at 7.58 µM | XiGFP mouse fibroblasts, % GFP-positive cells imaging, 3 d; cells co-treated with 5-aza-dC sensitizer; scaled so ellipticine positive control = 100%;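 active means mean normalized replicate activation at least 10% and every replicate at or above 10%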
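material = 68-5-11 XiGFP fibroblast line | medium = DMEM plus 5-aza-dC sensitizer | schedule = 3 days compound exposure | benchmarks = positive control ellipticine, 6 µM final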
Rpn11 inh conf: Rpn11 inhibition confirmation, single concentration. inhibition, % at 20 µM. actives 29% (n = 1,900). shares compounds with Rpn11 block. purified human 26S proteasome, Ub4-pepOG fluorescence polarization; proteasome pretreated with epoxomicin
MMP-2 inh: blocks human MMP-2, flagging nonselective RPN11 hits. shares compounds with Rpn11 block. recombinant MMP-2, FRET peptide cleavage fluorescence. inhibition, % at 20 µM. actives 4% (n = 1,900);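 further: human MMP-2 activated beforehand with APMA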
Thrombin inh: counter-screen for RPN11 inhibitors: inhibition of bovine thrombin | shares compounds with Rpn11 block | bovine thrombin cleavage of Ub4-pepOG, fluorescence polarization | inhibition, % at 20 µM | actives 13% (n = 1,900) | AID 602333;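 active means mean inhibition at least 40% at 20 µM, or signal 3 deviations below plate average, so some actives read negative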
A number is an active result; n = inactive; x = no result given. Unless noted, no stated cut-off is given here; in the data, active means inhibition above about 40%; inactive means the rest.

SMILES	Rin1 Abl inh	NadD inh	Rpn11 block	ABHD5-PLIN5 inh	Xi reactivation	Rpn11 inh conf	MMP-2 inh	Thrombin inh
CCc1c(Cl)nc(N)nc1Nc1ccccc1C	n	n	76	n	n	n	n	n
COc1ccc2c3c([nH]c2c1)[C@H](CO)NCC31CN(C(=O)c2ccccc2)C1	x	x	x	x	n	x	x	x
CC(C)(C)[S@@](=O)N1Cc2cc(C(=O)N[C@@H]3CCN(Cc4ccccc4)C3)nc(-c3cccc(-c4cncnc4)c3)c2[C@H]1CCO	x	x	x	x	n	x	x	x
O=c1[nH]c(CS(=O)(=O)c2ccccc2)nc2ccccc12	n	n	n	n	x	x	x	x
CCn1c(SCC(=O)c2c[nH]c3ccccc23)nnc1-c1cccs1	n	n	46	n	x	79	n	44
CNC[C@H]1Oc2ccc(NS(=O)(=O)c3ccc(C)cc3)cc2C(=O)N([C@@H](C)CO)C[C@@H]1C	x	x	x	x	n	x	x	x
COc1ccc2c3c([nH]c2c1)[C@H](CO)N(C(=O)Nc1ccc(F)cc1)CC31CCN(S(=O)(=O)c2ccc(C)cc2)CC1	x	x	x	x	n	x	x	x
CCN1C(=O)/C(=C/C=C2/CCCN2C)OC1=S	n	n	76	n	n	43	n	54
COc1cccc(-c2csc(N3CCN(C(=S)Nc4ccccc4Cl)CC3)n2)c1	n	n	n	n	x	x	x	x
CCSc1nc2sc3c(c2c(=O)n1-c1ccccc1)CCN(C)C3	n	n	53	n	n	n	n	n
c1cc2c3c(cccc3c1)NC1(CCCCCC1)N2	n	n	n	n	x	x	x	x
Cc1cc(=O)oc2c(C(=O)/C=C/c3ccccc3)c(O)ccc12	n	n	n	n	x	x	x	x
COc1ccc(-n2c(C)cc(/C=C3\C(=N)N4N=C(CC(=O)N5CCOCC5)SC4=NC3=O)c2C)c(OC)c1	n	n	43	n	n	n	n	n
CNC[C@@H]1Oc2ccc(NS(=O)(=O)c3cccs3)cc2C(=O)N([C@H](C)CO)C[C@@H]1C	x	x	x	x	n	x	x	x
CS(=O)(=O)Nc1ccc2c(c1)[C@@H]1C[C@@H](CC(=O)O)O[C@H](CO)[C@@H]1O2	x	x	x	x	n	x	x	x
O=C(N[C@@H]1C=C[C@@H](CC(=O)N2CCCCC2)O[C@@H]1CO)c1cccc(F)c1	x	x	x	x	n	x	x	x
CCOC(=O)C1=C(O)/C(=C\c2ccc(CNS(=O)(=O)c3ccc(Br)cc3)o2)N=C1C	n	n	n	n	n	x	x	x
Clc1cccc(Sc2ccc(-c3ccccn3)s2)c1	n	n	67	n	n	n	n	n
O=C(Nc1ccc2oc(-c3ccncc3)nc2c1)c1ccc2c(c1)OCCO2	n	n	n	n	n	x	x	x
CC(C)C(=O)N(c1ccc2oc(=O)sc2c1)S(=O)(=O)c1ccccc1	n	n	n	n	x	x	x	x
CCc1cc2c(SCc3nc4sc(C(C)=O)c(C)c4c(=O)[nH]3)ncnc2s1	n	n	65	n	n	77	55	46
CC(C)(C)C(=O)c1c(N)[nH]c(C(=O)c2ccccc2)c1-c1ccc(Cl)cc1Cl	x	n	x	n	n	x	x	x
O=C1Nc2ccccc2OCc2c1cccc2[N+](=O)[O-]	n	n	34	n	n	n	n	n
CC1=C(C(=O)c2ccccc2)C(c2ccc(N3CCOCC3)cc2)NC(=O)N1 (stereo not drawn)	n	n	74	n	n	51	n	41
COc1ccc(NC(=O)Nc2cccc3c2O[C@H](CN(C)Cc2ccccc2)[C@H](C)CN([C@H](C)CO)C3=O)cc1	x	x	x	x	n	x	x	x
CC(/C=C/c1ccc(N(C)C)cc1)=N/N=C1/NC(=O)CC(C(=O)Nc2ccc(Cl)cc2)S1 (stereo not drawn)	n	47	65	n	n	89	n	87
COc1ccc(OC)c(N=C(C)C2=C(O)COC2=O)c1	n	n	107.9	n	x	n	n	n

Source: PubChem (several laboratories)
